# Assay results: PubChem BioAssay
# The source made the active and inactive calls.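 The calls were made as follows: active = duplicate-averaged activation above buffer control mean plus 5 SD of those controls; inactive = the rest.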
# Test: nonspecific flux increase, KCNQ1-free cells – parental CHO cells, counter-screen for KCNQ1 potentiator project (AID 493006);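 as to activation: fluorescence ratio of max minus min over baseline after K+ and Tl+ depolarization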
# Details: parental CHO-K1 cells, FluxOR thallium flux, at 10 µM; active compounds read high
# Method in brief: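 Benchmarks – buffer and R-L3 controls · Assay system – untransfected host CHO-K1 cells with FluxOR thallium dye · Measure – fluorescence change ratio scaled 0% buffer, 100% R-L3 · Technique – kinetic thallium-flux fluorescence · Timing – overnight 37 °C plating, 90 min RT dye, 20 min compound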
SMILES,activation,outcome
Fc1ccc2nc(Nc3nc4c(F)cc(F)cc4s3)sc2c1,165% (active),
N#Cc1ccccc1Oc1ccccc1C=O,143% (active),
O=C(NC(=S)Nc1ccccc1Cl)c1cncc(Br)c1,,inactive
COc1cccc(/C=N/Nc2snc(SC)c2C#N)c1O,,inactive
Cc1c(/C=N\NC(=O)c2ccc(F)cc2)cnn1C,,inactive
CSc1ccc(/C=N/n2c(Cc3ccc(Br)cc3)n[nH]c2=S)cc1,,inactive
O=C1CC(c2cccs2)Cc2nc(NC(=O)C3CC3)ncc21 (stereo not given),,inactive
CCCn1c(N)c(C(=O)CSc2nc(C)nc3sc(C)c(C)c23)c(=O)[nH]c1=O,166% (active),
COc1cccc(C(=O)NNC(=O)C(=O)Nc2ccc(C)c(Cl)c2)c1,278% (active),
Cc1ccc(/C(O)=C/C(=O)C(=O)NC23CC4CC(CC(C4)C2)C3)cc1,284% (active),
CN1C(=O)C2(Oc3ccccc3C3CC(c4ccccc4)=NN32)c2ccccc21 (stereo not given),,inactive
N#C/C=C1/NC(=O)c2ccccc2S1,138% (active),
CCC1=NN(C(=O)c2ccc(Br)cc2)C(O)(c2ccccc2)C1 (stereo not given),,inactive
Fc1cccc2sc(Nc3nnc(-c4ccco4)o3)nc12,354% (active),
COc1ccc(CNC(=O)CNC(C)c2ccc(F)cc2)cc1 (stereo not given),,inactive
Cc1ccc2nc(C)cc(N/N=C/c3cccnc3)c2c1,,inactive
O=C(Nc1nc(=O)c2ccccc2s1)c1ccc(F)cc1,,inactive
CCCc1c(C)[nH]c2ccc(NC(C)=O)cc2c1=O,,inactive
Cn1c(=NC(=O)c2ccco2)sc2cccc(F)c21,,inactive
COc1ccccc1CNC(=O)COC(=O)c1nccnc1N,,inactive
